PKD1 inh – inhibitors of human PKD1 kinase. PKD1 kinase fluorescence polarization assay. inhibition, % (no concentration beside the values). 0.056% of 200,000 active; in the data active = inhibition above about 50%
Rad51 HR inh – Rad51 (human) homologous recombination inhibition; Q06609; hRad51 DNA strand exchange, fluorescence dequenching; inhibition, % at 10 µM; 0.085% of 200,000 active;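 active = inhibition above 40% at the single screening dose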;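 also: 0% = DMSO control wells and 100% = blanks with heterologous ssDNA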
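material = hRad51 filaments on single-stranded DNA | reagent = Donor/quencher-labelled 47-bp dsDNA substrate | compound = 10 µM final, single point | schedule = strand-exchange reaction 15 min at room temperature | measured by = fluorescein emission 520 nm, excitation 485 nm | read-out basis = % inhibition versus plate control and blank means | benchmarks = plate controls and plate blanks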
H9c2 TAG inh – inhibitors of triacylglycerol accumulation; H9c2 cells, Nile Red lipid (TAG) fluorescence; cells loaded with 200 µM oleic acid; inhibition, % at 12.5 µM; 0.66% of 230,000 active; AID 651582;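 active = pattern-corrected inhibition of lipid staining of at least 50% with the nuclear-stain viability signal not falling by more than 50%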;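 also: 0% = DMSO wells and 100% = triacsin C control wells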
Hck Nef HTS – human Hck-Nef kinase inhibition; Recombinant Hck-YEEI plus Nef, Z-Lyte FRET kinase assay; inhibition, % at 20 µM; 0.68% of 220,000 active; AID 463187;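 active = Hck-Nef kinase inhibition above about 50%, limit read from the data; inactive = inhibition below that limit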;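 also: 0% = DMSO with Hck plus Nef and 100% = Hck alone without Nef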
PERK inhibitor – blocks human PERK kinase; Q9NZJ5; CHO PERK-DD fusion, SEAP luminescence translation reporter; inhibition, % at 5.6 µM; 0.17% of 220,000 active; AID 1416;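 active = inhibition above the mean inhibition of all tested compounds plus 3 SD, set separately per screening campaign, cut at about 2.9% in these data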;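 also: PERK kinase domain activated by AP20187 dimerizer at 100 nM; 0% = DMSO with dimerizer and 100% = rapamycin at 8.4 µM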
Mdm2 ligase inh – inhibitors of human Mdm2 E3 ubiquitin ligase; Q00987; cell-based MDM2 ubiquitination luciferase reporter, 2 h; 0 = plate control, 100 = twice control, blank-subtracted; signal enhancement, % at 5 µM; 0.11% of 210,000 active;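 active = signal enhancement of 30% or more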;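 also: luminescence tracks abundance of the self-degrading MDM2-luciferase fusion protein; higher signal means inhibition of MDM2 E3 ligase activity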
Target sequence (Q00987 whole entry, looked up, the tested form may be a part): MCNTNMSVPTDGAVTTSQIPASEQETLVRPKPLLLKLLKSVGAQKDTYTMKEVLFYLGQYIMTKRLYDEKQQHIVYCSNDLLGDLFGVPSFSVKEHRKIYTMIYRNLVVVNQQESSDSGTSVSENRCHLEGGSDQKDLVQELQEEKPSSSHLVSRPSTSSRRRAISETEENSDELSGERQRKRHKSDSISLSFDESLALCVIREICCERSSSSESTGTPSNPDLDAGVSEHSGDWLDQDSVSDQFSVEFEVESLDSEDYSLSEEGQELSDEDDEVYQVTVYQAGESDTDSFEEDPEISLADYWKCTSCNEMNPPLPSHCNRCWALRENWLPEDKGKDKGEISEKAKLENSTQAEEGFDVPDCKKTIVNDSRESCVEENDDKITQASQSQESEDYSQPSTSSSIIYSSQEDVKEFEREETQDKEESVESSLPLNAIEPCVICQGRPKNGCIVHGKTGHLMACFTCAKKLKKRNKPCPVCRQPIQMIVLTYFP
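Test system: mammalian cells stably expressing self-ubiquitinating, self-degrading MDM2 E3–luciferase fusion; Amount: 2000 cells in each well; Medium: DMEM; Schedule: 4 h settle plus 2 h compound, 37 °C; Technique: SteadyLite luciferase luminescence after 15 min room-temperature reagent incubation; Benchmarks: plate control and blank wells.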
Hck-Nef confirm – Hck-Nef kinase inhibition, confirmation; shares compounds with Hck Nef HTS; Recombinant Hck-YEEI:Nef, Z-Lyte FRET kinase assay; calls only at 10 µM; 28% of 1,300 active; AID 463188;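 active = average inhibition of at least 50%, with Z-scores no higher than 3 in both the phospho-tyrosine peptide and fluorescence counterscreens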
Numbers without * were called inactive; i = inactive; . = not tested or not shown; + = active, no number. Most compounds without a hit are left out; they make up all but 1.3% or so of the library.

SMILES | PKD1 inh | Rad51 HR inh | H9c2 TAG inh | Hck Nef HTS | PERK inhibitor | Mdm2 ligase inh | Hck-Nef confirm
C=CCn1c[n+](CC(=O)c2ccc(Br)s2)c2ccccc21 | -2.8 | 4.7 | . | 20.4 | 0.9 | -4.1 | .
C=CCC1NS(=O)(=O)OC(CCc2ccccc2)C1O (stereo unspecified) | . | . | 13.6 | . | . | . | .
CC(=O)Nc1sc(N/N=C/c2ccc(C)cc2)nc1-c1ccc(C)cc1 | . | 6.9 | 4.8 | 59.6* | 0.0 | -9.9 | i
O=C(NC1CCN(Cc2ccccc2)CC1)c1ccccc1OCc1ccccc1Cl | . | . | -12.2 | . | . | . | .
Cc1ccc2[nH]c(=O)cc(C(=O)OC(C)C)c2c1 | -1.3 | -1.6 | 0.0 | 18.3 | -0.4 | 8.0 | .
N#CCC(=O)Nc1ccc(C(=O)OCC(=O)c2ccc3c(c2)NC(=O)CO3)cc1 | . | . | 5.1 | . | . | . | .
CCCCCOCC1CC(C/C(C)=N/NC(N)=S)C(=O)O1 (stereo unspecified) | 3.8 | 10.5 | . | 3.2 | 2.2 | -1.0 | .
CSc1nc(SCCO)c2sc3nc(-c4ccco4)c4c(c3c2n1)CC(C)(C)OC4 | 10.6 | . | 3.3 | 77.8* | 1.2 | -40.0 | i
COc1cccc(-n2c(C)c3c(OC)cccc(=O)c3c2C)c1 | 15.7 | -12.4 | -17.1 | 50.9* | -0.6 | -3.6 | i
CC(C)c1ccc(NC(=O)C(c2ccc3c(c2)OCO3)N2CCCCC2)cc1 (stereo unspecified) | -6.6 | 5.2 | -5.2 | 1.6 | -0.6 | -8.4 | .
NS(=O)(=O)c1ccc(-c2ccc(/C=C3\NC(=S)NC3=O)o2)cc1 | . | . | 0.7 | . | . | . | .
O=C(Nc1ccccc1N1CCCCC1)c1ncoc1-c1cccc(F)c1 | . | 1.5 | 30.1 | 17.8 | 1.9 | . | .
Oc1c(C(Nc2nccs2)c2ccc(C(F)(F)F)cc2)ccc2cccnc12 (stereo unspecified) | -6.0 | . | 59.6* | -1.7 | -1.2 | -7.9 | .
S=C(NCc1ccco1)Nc1ccccc1Cl | . | 5.7 | -3.3 | 94.0* | 0.7 | -5.0 | i
CCNc1nc(SC(C)C(=O)Nc2ccccc2)nc(N2CCOCC2)n1 (stereo unspecified) | -9.3 | 2.5 | 30.7 | -0.7 | -0.4 | -11.8 | .
Brc1ccc(-c2cn3nc4c(nc3n2)CCCC4)cc1 | -2.8 | -2.6 | 9.3 | 1.6 | -0.4 | -66.2 | .
CC1CCC2(CC1)NC(=O)N(CC(=O)c1cn(CCC#N)c3ccccc13)C2=O (stereo unspecified) | . | -0.9 | 22.5 | -8.0 | -0.5 | -7.9 | .
Cc1nn(CCc2nn[nH]n2)c2nc(-c3ccc(C4CCCCC4)cc3)cc(C(F)(F)F)c12 | -2.5 | 3.5 | -13.8 | 71.0* | -0.1 | -0.6 | +
O=C(N/N=C/c1ccccc1)c1n[nH]c2c1CCCC2 | -6.0 | 5.4 | 2.7 | 8.3 | -0.1 | -42.6 | .
CCCc1cc(-c2[nH]ncc2-c2ccc3c(c2)OCCCO3)c(O)cc1O | 1.9 | -0.3 | 3.1 | 73.9* | -0.1 | 6.1 | +
Nc1c(C(=O)NCCN2CCOCC2)c2nc3ccccc3nc2n1CCc1ccccc1F | -7.0 | 2.8 | . | 51.5* | -1.2 | -23.2 | i
Cc1ccc(C)c(C(C)NC(=O)c2ccc(Br)o2)c1 (stereo unspecified) | 7.3 | 5.3 | 16.2 | 3.9 | 0.8 | -3.7 | .
Clc1cccc(Cl)c1CNc1ccc(N2CCCC2)cc1 | 0.8 | -7.5 | . | 70.6* | 0.9 | -5.9 | i
CCOC(=O)c1cnc2ccc(OCC)cc2c1N1CCN(c2ccccc2OC)CC1 | -8.4 | -2.6 | 24.9 | 77.2* | -2.5 | -14.6 | +
O=C(Nc1cc(S(=O)(=O)N2CCOCC2)ccc1N1CCCC1)c1cccnc1Cl | . | 2.6 | 16.6 | 10.8 | -1.5 | -14.9 | .
SMILES | PKD1 inh | Rad51 HR inh | H9c2 TAG inh | Hck Nef HTS | PERK inhibitor | Mdm2 ligase inh | Hck-Nef confirm
CCn1nc(NC(=O)C2CCCO2)c2cc3cccc(C)c3nc21 (stereo unspecified) | . | 4.2 | 11.6 | 55.1* | -0.5 | 0.3 | i
O=C1CSC(=S)N1/N=C/c1ccc(O)c(O)c1O | . | -8.7 | -8.3 | 79.4* | 0.2 | -8.9 | +
COc1cc2oc(-c3ccc(O)cc3)cc(=O)c2c(O)c1OC | . | -7.6 | . | 89.1* | . | -40.2 | +
COc1cc(C(=O)NN=Cc2ccc(N(C)C)cc2)cc(OC)c1OC | . | . | 43.5 | . | . | . | .
CCC(=O)OC1(C)C(=O)C=C2C=C(c3ccsc3)OC=C2C1=O (stereo unspecified) | . | -0.3 | -8.9 | 65.1* | . | -8.0 | +
O=C(O)c1cc(-c2ccco2)nn1-c1ccc(Cl)cc1 | 3.0 | -16.5 | -1.9 | 35.5 | 1.4 | 14.7 | .
CCCn1c(NC(=O)c2ccc(Cl)c(S(=O)(=O)N3CCCC3)c2)nc2ccccc21 | -0.6 | 4.9 | -26.4 | 72.6* | -2.1 | -4.5 | +
Cc1ccc(S(=O)(=O)N2CCC(=O)N(CCOCc3ccc(Cl)cc3)CC2)cc1 | 13.5 | 4.3 | -10.3 | -6.4 | -1.0 | . | .
Brc1ccc(Nc2ncnc3[nH]ncc23)cc1 | . | 7.5 | 9.7 | 51.1* | 0.3 | -18.6 | i
COc1ccc(NC(=O)Nc2ccc3c(c2)OCO3)c(C)c1 | . | . | -14.1 | . | . | . | .
O=C(Cn1nnc2ccccc2c1=O)NCC1CCC(C(=O)O)CC1 (stereo unspecified) | . | . | -4.1 | 0.4 | 3.2* | 2.1 | .
CC(C)(C)OC(=O)NCCCCCNC(=O)c1ncn2c1c(=O)[nH]c1ccccc12 | . | . | 4.5 | . | . | . | .
COc1ccccc1/C=C/C=N/NC(=O)c1cc(-c2ccco2)[nH]n1 | . | -0.7 | 2.2 | 59.0* | 1.7 | -8.8 | i
Cc1cccc(/C=N/n2c(C)nnc2C)c1 | -9.3 | 5.2 | 7.1 | 1.2 | 3.1* | 18.9 | .
O=CNc1cc(-c2ccc(C(=O)NC3CC3)cc2)cn2c(-c3ccccc3)cnc12 | . | . | 13.7 | . | . | . | .
Nc1nnnn1/N=C/c1ccc(O)cc1 | -3.2 | 0.7 | -0.7 | 0.3 | 0.8 | -18.6 | .
O=C(COc1ccc(/C=N/NC(=O)c2cc3ccccc3o2)cc1Cl)Nc1ccccc1 | 8.4 | -1.4 | . | 85.7* | -0.3 | -38.5 | +
Cc1nn(CCC(=O)O)c2nc(-c3cccnc3)cc(C(F)(F)F)c12 | 2.7 | 0.3 | 2.5 | 1.8 | -0.1 | 14.2 | .
